Here are results for ten molecules from ChEMBL document CHEMBL1133630, “Chemical synthesis and pharmacology of 6- and 7-hydroxylated 2-carbomethoxy-3-(p-tolyl)tropanes: antagonism of cocaine's locomotor stimulant effects” (J Med Chem, 2000).

Assay [1] is filed under the species Rattus norvegicus. Put plainly: To inhibit high affinity uptake of [3H]NE into nerve endings (synaptosomes) prepared from various regions of the rat brain. The format is functional. The procedure, abridged:
(§1)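 Radiolabelled monoamine uptake inhibition. Six drug concentrations, each in triplicate, chosen from preliminary screens to bracket the approximate IC50.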

Assay [2] is filed under the species Rattus norvegicus. Put plainly: To inhibit high affinity uptake of [3H]5-HT into nerve endings (synaptosomes) prepared from various regions of the rat brain. The format is functional. The procedure, abridged: as §1
Assay [3] has as its target T1, Sodium-dependent dopamine transporter (Rattus norvegicus, UniProt P23977). Description: Inhibition of high affinity uptake of [3H]dopamine into nerve endings (synaptosomes) prepared from various regions of the rat brain. The format is subcellular. In outline: as §1
Assay [4] deals with T1, Sodium-dependent dopamine transporter. Put plainly: Inhibition of [3H]mazindol binding to dopamine transporter of rat striatal membranes. The format is cell membranes, Membrane.
For assay [5], the species on record is Rattus norvegicus. Description: To inhibit high affinity uptake of [3H]dopamine (DA) into nerve endings (synaptosomes) prepared from various regions of the rat brain. Format: functional. In outline:
as §1

SMILES strings stand for the structures. pKi: −log10 of the molar value.

T1 sequence (P23977 whole entry): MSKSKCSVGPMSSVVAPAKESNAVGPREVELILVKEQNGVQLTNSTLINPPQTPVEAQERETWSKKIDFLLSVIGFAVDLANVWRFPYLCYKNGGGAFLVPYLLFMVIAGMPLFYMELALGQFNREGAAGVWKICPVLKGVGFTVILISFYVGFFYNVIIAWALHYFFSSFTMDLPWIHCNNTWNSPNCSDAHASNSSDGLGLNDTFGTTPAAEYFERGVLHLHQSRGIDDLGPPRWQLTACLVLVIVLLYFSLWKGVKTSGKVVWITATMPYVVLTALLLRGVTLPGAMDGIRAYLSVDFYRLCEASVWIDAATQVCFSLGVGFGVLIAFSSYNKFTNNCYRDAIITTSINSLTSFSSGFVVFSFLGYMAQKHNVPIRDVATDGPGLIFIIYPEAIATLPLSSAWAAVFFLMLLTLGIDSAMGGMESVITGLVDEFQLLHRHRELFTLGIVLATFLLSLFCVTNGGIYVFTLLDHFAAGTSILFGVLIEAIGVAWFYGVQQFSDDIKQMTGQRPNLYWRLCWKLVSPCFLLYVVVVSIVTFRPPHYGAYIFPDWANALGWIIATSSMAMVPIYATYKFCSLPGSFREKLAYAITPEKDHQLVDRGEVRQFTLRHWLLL

Regarding `COC(=O)[C@H]1[C@@H](OC(=O)c2ccccc2)C[C@@H]2CC[C@H]1N2C` [COCAINE], the values for the pKi in the assay filed under Rattus norvegicus [1] and in the assay listed under Rattus norvegicus [2] were 6.97 and 6.81, respectively.

For `CCCC1C2CC[C@H](C[C@@H]1c1ccc(C)cc1)N2C` (stereo partly drawn), the pKi (as a rule, −log10 of the Ki, conventionally taken in molar units) in the assay filed under Rattus norvegicus [1] was 8.20; in assay [3], 7.29; in assay [4] it was 7.68; in the assay filed under Rattus norvegicus [2], 7.10.

With `COC(=O)[C@@H]1C2CC[C@H](C[C@@H]1c1ccccc1)N2C`, the negative-log Ki (pKi) was 7.43 in the assay listed under Rattus norvegicus [1], 7.05 in assay [4] and 6.76 in the assay listed under Rattus norvegicus [2].

In the case of `COC(=O)[C@H]1C2[C@@H](O)C[C@H](C[C@H]1c1ccc(C)cc1)N2C` (stereo in doubt; 14b), the pKi in the assay filed under Rattus norvegicus [1] was 6.52; in assay [3] it was 5.54; in assay [4], 5.85; in the assay listed under Rattus norvegicus [2], less than 4.00.

As to `COC(=O)[C@@H]1C2C(O)C[C@H](C[C@@H]1c1ccc(C)cc1)N2C` (stereo partly drawn), the pKi in the assay filed under Rattus norvegicus [1] is 7.35; in assay [3], 7.41; in assay [4], 7.60; in the assay listed under Rattus norvegicus [2], 6.24.

`COC(=O)[C@H]1C2[C@@H](O)C[C@H](C[C@H]1c1ccc(C)cc1)N2C` (stereo in doubt; 19b): the pKi in assay [3] is 6.17; in assay [4] it was 6.27.

For `COC(=O)[C@H]1C2[C@H](O)C[C@H](C[C@H]1c1ccc(C)cc1)N2C`, the pKi in the assay filed under Rattus norvegicus [1] is 7.22; in assay [4] it was 6.87.

Regarding `COC(=O)[C@@H]1C2C[C@H](O)[C@H](C[C@@H]1c1ccc(C)cc1)N2C`, the pKi was 6.81 in the assay filed under Rattus norvegicus [1] and 5.17 in the assay listed under Rattus norvegicus [2].

As to `COC(=O)[C@H]1C2C(O)C[C@H](C[C@@H]1c1ccc(C)cc1)N2C` (stereo partly drawn), the pKi in the assay filed under Rattus norvegicus [1] was 6.00; in assay [3], 5.25; in assay [4], 5.54; in the assay listed under Rattus norvegicus [2] it was 5.52.

In the assay listed under Rattus norvegicus [5], `Cc1ccc(C2C[C@H]3CC4OC(=O)C2C4N3C)cc1` (stereo partly drawn) showed a pKi of 4.60.
